High-throughput results: PubChem BioAssay, several laboratories
SUMO1-SIM PPI: modulators of SUMO1 protein-protein interactions, primary screen, biochemical, uHTS; Small ubiquitin-related modifier 1 (Homo sapiens), P63165; SUMO1 binding to a labelled peptide, TR-FRET, 1 h; inhibition, % at 20 µM; 360,000 compounds, 0.33% hits; AID 602429, 2012; in the data active = inhibition above about 37%
LMPTP inh: LMPTP phosphatase inhibitors, primary screen, biochemical, fluorescence intensity, uHTS. recombinant LMPTP-A, OMFP fluorogenic substrate. 360,000 compounds, 0.22% hits. AID 651560, 2012. inhibition, % at 20 µM;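 active = compounds that cut the enzyme signal by at least half of the control window in the single-dose screen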
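Test system: LMPTP-A phosphatase enzyme. Amount: LMPTP-A at 0.625 nM final in the reaction. Reagent: OMFP substrate, 400 µM final. Times: 50 min at room temperature. Signal: endpoint fluorescence intensity from OMFP dephosphorylation. Read-out basis: % inhibition. Benchmarks: no-enzyme and uninhibited controls.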
Scp1 inh: Scp-1 phosphatase inhibitors, primary screen, biochemical, colorimetric, uHTS; AID 493091, 2011; Recombinant Scp1, phosphopeptide, malachite green phosphate absorbance; 340,000 compounds, 0.88% hits; inhibition, % at 20 µM; Carboxy-terminal domain RNA polymerase II polypeptide A small phosphatase 1 (Homo …;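 active = inhibition above about 50% at 20 µM, limit read from the data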
Target sequence (Q9GZU7 76-261 limits assumed): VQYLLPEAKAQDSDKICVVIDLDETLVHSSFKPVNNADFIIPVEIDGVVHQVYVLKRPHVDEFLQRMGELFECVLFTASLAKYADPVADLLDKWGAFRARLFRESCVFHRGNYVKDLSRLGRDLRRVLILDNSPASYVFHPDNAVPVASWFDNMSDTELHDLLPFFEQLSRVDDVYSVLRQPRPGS
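System: truncated SCP-1 phosphatase (76-261aa); medium: Tris acetate buffer pH 5.5 with MgCl2 and Tween-20; incubation: 45 min room-temperature reaction, 5 min colour, 30 min stabiliser; compound: single 20 µM dose, 1% DMSO; reagent: Phosphorylated 17-residue peptide substrate; read-out: % inhibition at 20 µM; technique: colorimetric free-phosphate detection, absorbance 630 nm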
STEP inh: STEP phosphatase inhibitors, primary screen, biochemical, fluorescence intensity, uHTS. 360,000 compounds, 0.25% hits. inhibition, % at 20 µM. Tyrosine-protein phosphatase non-receptor type 5 (Homo sapiens), P54829. recombinant STEP, OMFP fluorogenic substrate. AID 588621, 2011;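 active = inhibition at 20 µM, scaled per plate between control wells, above about 37%, limit read from the data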
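Test system: STEP tyrosine phosphatase / Reagent: OMFP at 25 µM / Doses: 20 µM, 1% DMSO / Read-out: percent inhibition scaled to no-enzyme and uninhibited-enzyme controls, plate-pattern corrected / Detection: FITC-channel fluorescence of OMFP product / Medium: Bis-Tris buffer pH 6.0, 2.5 mM DTT, 0.005% Tween 20 / Schedule: 20 min at room temperature, dark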
DNMT1 block: human DNMT1 methyltransferase inhibitors, primary screen, biochemical, molecular beacon, fluorescence, HinP1I cleavage, uHTS; 360,000 compounds, 0.83% hits; DNA (cytosine-5)-methyltransferase 1 (Homo sapiens), P26358; inhibition (reported as % activation of signal), % at 10 µM; AID 588458, 2011; in the data active = inhibition above about 50%
CASP6 VEID inh: human caspase-6 inhibitors, primary screen, biochemical, VEID-R110 fluorescence, single point, set 2; purified caspase-6, Z-VEID-R110 cleavage fluorescence; 350,000 compounds, 0.53% hits; P55212; inhibition, % at 12.5 µM; AID 686996, 2013;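 active = mean inhibition across replicates at least about 35%, with every replicate also reaching that limit, limit read from the data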
Target sequence (P55212 24-179 limits assumed): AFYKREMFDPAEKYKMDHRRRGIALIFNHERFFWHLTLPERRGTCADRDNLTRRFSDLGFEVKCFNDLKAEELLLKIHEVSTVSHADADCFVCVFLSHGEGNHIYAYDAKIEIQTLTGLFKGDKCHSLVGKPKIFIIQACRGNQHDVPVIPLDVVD
Target sequence (P55212 194-293 limits assumed): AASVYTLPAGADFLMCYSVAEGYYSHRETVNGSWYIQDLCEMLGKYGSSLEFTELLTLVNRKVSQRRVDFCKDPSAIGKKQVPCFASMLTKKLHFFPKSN
Scp1 confirm: Scp-1 phosphatase inhibitors, retest, confirmation, biochemical, colorimetric, single concentration | inhibition, % at 20 µM | AID 540281, 2011 | recombinant SCP-1 catalytic domain, phosphate release, malachite green absorbance | 2,500 compounds, 61% hits | shares compounds with Scp1 inh
Scp-1 MG ctr: colorimetric readout interference by compounds, confirmation, artefact control for Scp-1 inhibitor project, biochemical, single concentration; shares compounds with Scp1 inh; Colorimetric interference counterscreen, malachite green absorbance 630 nm; apparent inhibition (interference), % at 20 µM; 2,500 tested, under 10 active; AID 540313, 2011;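 note: compounds added after enzyme reaction finished so only phosphate colour detection is probed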
Scp1 DSF: Scp-1 binding by thermal shift, confirmation, orthogonal assay for Scp-1 inhibitor project, biophysical, differential scanning fluorimetry. shares compounds with Scp1 inh. Recombinant SCP1, Sypro Orange thermal shift Tm. thermal shift relative to vanadate control, % at 40 µM. 1,500 compounds, 25% hits. AID 540329, 2011;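 active = substances whose mean melting-temperature shift, as a percentage of the reference inhibitor's shift, reaches about 5.3%, limit read from the data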
DNMT1 confirm: DNMT1 methyltransferase inhibitor retest, confirmation, biochemical, molecular beacon, fluorescence, single concentration | shares compounds with DNMT1 block | DNMT1 molecular beacon HinP1I cleavage | inhibition, % at 10 µM | 2,300 compounds, 8% hits;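 active = average inhibition of at least 30% in the single-concentration confirmation test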
Beacon interf: shows spectral interference in the DNMT1 beacon assay | shares compounds with DNMT1 block | DNMT1 molecular beacon spectral interference counterscreen, fluorescence 485/520 | activation (fluorescence interference), % at 10 µM | 2,300 compounds, 1% hits | AID 602387;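 active = activation of at least 30% at 10 µM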;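 note: DNMT1 catalytic domain with a HinP1I cleavage step and a FAM/dabcyl DNA beacon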
STEP inh conf: STEP phosphatase inhibitor hit confirmation, biochemical, fluorescence intensity, single concentration | shares compounds with STEP inh | recombinant STEP, OMFP fluorogenic substrate | inhibition, % at 20 µM | 520 compounds, 32% hits | AID 623866, 2012; call rule not given here
Numbers stand for hits. This is a sample that favours compounds with a hit; in the whole collection about 1.7% have one here.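 Rule for the calls, unless noted: active = inhibition of at least 30% at 20 µM; inactive = the rest.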

What do the screens show for `COc1ccc(NC(=O)CN(c2ccccc2)S(=O)(=O)N(C)C)cc1Cl`?
SUMO1-SIM PPI: inactive; LMPTP inh: inactive; Scp1 inh: inactive; STEP inh: inactive; DNMT1 block: inactive; CASP6 VEID inh: inactive

Results for O=C(COC(=O)c1cccnc1Cl)NCCC1=CCCCC1 ?
SUMO1-SIM PPI: inactive; LMPTP inh: inactive; Scp1 inh: inactive; STEP inh: inactive; DNMT1 block: inactive; CASP6 VEID inh: inactive

What do the screens show for `CCn1c2ccccc2c2nnc(SCC(N)=O)nc21`?
SUMO1-SIM PPI: inactive; LMPTP inh: inactive; Scp1 inh: inactive; STEP inh: inactive; DNMT1 block: inactive

What do the screens show for `CCCCCSc1nnc(-c2ccccc2NC(C)=O)c(=O)[nH]1`?
SUMO1-SIM PPI: inactive; LMPTP inh: inactive; Scp1 inh: inactive; STEP inh: inactive; DNMT1 block: inactive; CASP6 VEID inh: inactive

Results for O=C(Nc1cc(Cl)ccc1Cl)c1noc2c1CCCC2 ?
SUMO1-SIM PPI: inactive; LMPTP inh: inactive; Scp1 inh: inactive; STEP inh: inactive; DNMT1 block: inactive; CASP6 VEID inh: inactive

How did O=C(O)c1ccc(/C=N/NC(=O)c2cc(-c3ccc4c5c(cccc35)CC4)n[nH]2)cc1 do in these assays?
SUMO1-SIM PPI: inactive; LMPTP inh: inactive; Scp1 inh: 76.3; STEP inh: 52.4; DNMT1 block: inactive; CASP6 VEID inh: inactive; Scp1 confirm: 66.7; Scp-1 MG ctr: inactive; Scp1 DSF: inactive; STEP inh conf: inactive

How did COc1cc(C(=O)Nc2ccc3c(c2)C(=O)c2ccccc2C3=O)cc(OC)c1OC do in these assays?
SUMO1-SIM PPI: inactive; LMPTP inh: inactive; Scp1 inh: 87.5; STEP inh: 74.5; DNMT1 block: 65.6; Scp1 confirm: 42.2; Scp-1 MG ctr: inactive; Scp1 DSF: inactive; DNMT1 confirm: inactive; Beacon interf: inactive; STEP inh conf: inactive

What do the screens show for `N=C1S/C(=C\c2ccc(O)cc2)C(=O)N1c1ccc(F)cc1`?
SUMO1-SIM PPI: inactive; LMPTP inh: 69.1; Scp1 inh: 77.5; STEP inh: 78.5; DNMT1 block: inactive; Scp1 confirm: 51.9; Scp-1 MG ctr: inactive; Scp1 DSF: 18.6; STEP inh conf: 12.1

How did COc1cc(/C=C2/SC(=S)N(Cc3ccccc3)C2=O)ccc1OCC(=O)O do in these assays?
SUMO1-SIM PPI: inactive; LMPTP inh: inactive; Scp1 inh: inactive; STEP inh: inactive; DNMT1 block: inactive; CASP6 VEID inh: inactive
